Results reported in PubChem BioAssay.
Active and inactive are the calls of the source.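 The calls were made as follows, unless noted: active = inhibition above 20% together with a positive visual image hit; inconclusive = visual image hit but inhibition not above 20%; inactive = no visual image hit.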

Key:
[1] = inhibitors of TNFa-induced NFkB p65 translocation, primary screen, imaging, HUVEC, MLSMR starter and 10KST1 sets (AID 438); settings: HUVEC TNFa-induced p65 nuclear translocation; cell count: measured here: nuclei count (cytotoxicity indicator), at 2.08 µM; inhibition: at 2 µM, stronger effect = higher value, 0% TNFa-plus-vehicle, 100% no-TNFa wells;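 also: compound added about 3h40 before a 20 min TNFalpha stimulation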;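 as to inhibition: signal is the nuclear over cytoplasmic p65 intensity ratio per well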
[2] = inhibitors of mutant huntingtin aggregation, primary screen, imaging, exon1htt(103Q)mCFP cells, high-content imaging (AID 483;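 active = visual image review flags a hit and inhibition of aggregation exceeds 20%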;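 also: compound exposure lasted 3 days before fixation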;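 as to nuclei count: percent of the per-plate median nuclei count of sample wells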); settings: exon1htt(103Q)mCFP cell line, aggregate imaging, at 2 µM; inhibition of aggregation: stronger effect = higher value; nuclei count: measured here: cell count, toxicity
[3] = inhibitors of E-selectin induction by TNFa, primary screen, imaging, HUVEC, immunofluorescence, MLSMR starter and 10KST1 sets (AID 487;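 active = visually confirmed hit in the image check and inhibition above 20%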;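 as to inhibition: signal is fraction of cell area covered by stained E-selectin grains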;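 as to nuclei count: 100% = median nuclei count of all wells on the same plate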); settings: HUVEC TNFalpha-induced E-selectin immunofluorescence imaging, at 2 µM; inhibition: stronger effect = higher value; nuclei count: measured here: cell number, toxicity
[4] = molecular target: Voltage-gated potassium channel subunit beta-2 (Rattus norvegicus) (UniProt P62483); experiment: KvBeta enzyme negative modulators, primary screen, biochemical, NADPH fluorescence (AID 622;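 active = fluorescence slope higher than the sample average by over 3 SD, cut at about -0.22 in these data, passing the limit was not always enough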;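 also: slope of raw intensity against log time taken from 70 to 1610 s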); settings: recombinant KvBeta, 4-cyanobenzaldehyde reduction, at 10 µM, stronger effect = higher value
Voltage-gated potassium channel subunit beta-2 (Rattus norvegicus), sequence (P62483 whole entry, looked up): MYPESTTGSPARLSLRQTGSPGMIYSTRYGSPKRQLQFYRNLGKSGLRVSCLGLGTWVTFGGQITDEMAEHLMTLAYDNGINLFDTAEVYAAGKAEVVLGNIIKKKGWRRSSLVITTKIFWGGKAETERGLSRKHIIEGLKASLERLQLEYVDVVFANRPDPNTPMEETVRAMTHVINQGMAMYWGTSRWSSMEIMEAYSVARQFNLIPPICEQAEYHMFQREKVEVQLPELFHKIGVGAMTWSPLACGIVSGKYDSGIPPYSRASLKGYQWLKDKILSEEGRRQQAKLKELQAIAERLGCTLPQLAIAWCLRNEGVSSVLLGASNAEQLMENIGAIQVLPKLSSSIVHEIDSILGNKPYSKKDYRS

[5] = molecular target: Voltage-gated potassium channel subunit beta-2 (Rattus norvegicus) (UniProt P62483); experiment: KvBeta positive modulators, primary screen, biochemical, NADPH fluorescence (AID 623;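 active = NADPH fluorescence slope more negative than the mean of all samples by about 3 SD, 99.7% confidence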;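 also: fluorescence intensity change per second fitted from 20 to 320 s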); settings: Recombinant KvBeta, NADPH fluorescence decrease slope, 10 min; at 10 µM; stronger effect = lower value
[6] = molecular target: Muscarinic acetylcholine receptor M4 (Homo sapiens) (UniProt P08173); experiment: compounds altering M4/GIRK thallium flux, either direction, primary screen, M4 allosteric agonist project, cell-based, HEK293 M4/GIRK, BTC-AM (AID 625;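 active = fluorescence slope after compound addition differing from the mean of all tested samples at 99.7% confidence, mostly higher but some lower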;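 also: thallium influx through GIRK channels coupled to M4 in HEK293 cells with BTC-AM dye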); settings: at 10 µM, actives lie on both sides
Muscarinic acetylcholine receptor M4 (Homo sapiens), sequence (P08173 whole entry, looked up): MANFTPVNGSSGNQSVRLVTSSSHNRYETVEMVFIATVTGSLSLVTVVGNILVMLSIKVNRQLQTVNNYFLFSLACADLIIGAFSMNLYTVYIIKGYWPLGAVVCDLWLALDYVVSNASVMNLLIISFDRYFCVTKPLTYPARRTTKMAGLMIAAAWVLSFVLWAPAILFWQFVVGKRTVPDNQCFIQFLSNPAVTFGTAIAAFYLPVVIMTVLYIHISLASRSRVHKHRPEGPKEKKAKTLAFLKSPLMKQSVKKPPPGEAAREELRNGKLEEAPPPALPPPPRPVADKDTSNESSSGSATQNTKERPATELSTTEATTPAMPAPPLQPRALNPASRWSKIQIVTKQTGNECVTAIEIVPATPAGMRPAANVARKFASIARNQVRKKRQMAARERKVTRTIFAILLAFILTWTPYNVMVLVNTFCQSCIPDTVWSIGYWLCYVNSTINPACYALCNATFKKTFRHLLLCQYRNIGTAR
Outline: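 Material – HEK293 cells with M4 receptor and GIRK channels · Buffer or medium – pH 7.3 thallium assay buffer · Doses – one dose, 10 µM final · Timing – cells overnight at 37 °C, BTC-AM loading 1 h, reads 2 min total · Measured by – kinetic fluorescence with BTC-AM dye · Controls – carbachol and DMSO controls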

[7] = inhibitors of Sendai virus-induced IRF3 signaling, primary screen, TLR/RLR signaling modifier project, cell-based, Sendai virus stimulus, luciferase, 10K MLSCN set (AID 602276;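 active = inhibition at or above 50% at 10 µM; inactive = inhibition below 50%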;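 also: firefly luciferase from ISG56 promoter only with Renilla not read in this screen; 0% = Sendai virus plus DMSO and 100% = medium plus DMSO without virus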); settings: HEK293 RL24 IRF3 luciferase reporter, at 10 µM, stronger effect = higher value
[8] = inhibitors of poly I:C-induced TLR3 signaling, primary screen, cell-based, poly I:C stimulus, luciferase, 10K MLSCN set (AID 602277;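 active = inhibition of the reporter signal at or above 50%; inactive = inhibition below 50%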); settings: HEK293-TLR3 RL24 IRF3 luciferase reporter, at 10 µM, stronger effect = higher value

Row | Structure (SMILES) | cell count [1] | inhibition [1] | inhibition of aggregation [2] | nuclei count [2] [%] | inhibition [3] | nuclei count [3] [%] | fluorescence slope [4] | NADPH fluorescence slope [5] | fluorescence slope [6] | inhibition [7] | inhibition [8]
1 | O=C(Nc1ccc(CN2CCCCC2)cc1)c1ccc2c(c1)OCO2 | 438 | -12.8% (inactive) | 15.1% (inactive) | 102 | -0.6% (inactive) | 73.6 | -0.473 (inactive) | -1.5e-05 (inactive) | 0.00547 (inactive) | -5.51% (inactive) | -5.01% (inactive)
2 | CC(=O)N1CCc2cc(S(=O)(=O)CCC(=O)N3CCN(C(=O)c4ccco4)CC3)ccc21 | 519 | 2.2% (inactive) | 7.5% (inactive) | 105 | -51.9% (inactive) | 116 | -0.413 (inactive) | -4e-05 (inactive) | 0.00737 (inactive) | 12.3% (inactive) | 17.8% (inactive)
3 | COc1ccc(CCNC(=O)c2nc3ncccn3n2)cc1OC | 643 | -2.3% (inactive) | 13.7% (inactive) | 82.2 | -12.1% (inactive) | 100 | -0.447 (inactive) | -4.3e-05 (inactive) | 0.00528 (inactive) | 18.2% (inactive) | 18.1% (inactive)
4 | O=C(O)C1C2CCC(O2)C1C(=O)Nc1cccc(F)c1 (stereo unspecified) | 596 | -2% (inactive) | -0.8% (inactive) | 109 | -56.8% (inactive) | 104 | -0.435 (inactive) | -3.5e-06 (inactive) | 0.00527 (inactive) | 20.3% (inactive) | 19.5% (inactive)
5 | COc1cc(NC(=O)Cc2cccs2)ccc1-n1cnnn1 | 299 | 0% (inactive) | -26.9% (inactive) | 100 | -50.9% (inactive) | 112 | -0.543 (inactive) | -3.6e-05 (inactive) | 0.00442 (inactive) | 18.4% (inactive) | 21.1% (inactive)
6 | COc1ccc(OC)c(C2C3=C(CCCC3=O)Nc3c2c(=O)n(C)c(=O)n3C)c1 (stereo unspecified) | 508 | 1.4% (inactive) | 4.8% (inactive) | 89.5 | -15.1% (inactive) | 96.3 | -0.547 (inactive) | -0.000161 (inactive) | 0.00407 (inactive) | 4.02% (inactive) | 0.406% (inactive)
7 | Fc1c(F)c(F)c(CSc2nc3ccccc3[nH]2)c(F)c1F | 423 | 0% (inactive) | 28.9% (inactive) | 82.8 | -40.6% (inactive) | 86.2 | -0.562 (inactive) | -3.7e-05 (inactive) | 0.0075 (inactive) | -6.35% (inactive) | -46.6% (inactive)
8 | c1ccc2c(NC3CCCC3)nnc(NC3CCCC3)c2c1 | 797 | 7.4% (inactive) | -6.1% (inactive) | 106 | -69.1% (inactive) | 131 | -0.419 (inactive) | 2.2e-05 (inactive) | 0.00394 (inactive) | 7.77% (inactive) | 7.29% (inactive)
9 | Cc1cc(Cl)c(S(=O)(=O)NC2CCCCC2)cc1OCC(=O)Nc1nncs1 | 308 | -21.3% (inactive) | -4.2% (inactive) | 107 | -32.9% (inactive) | 118 | -0.506 (inactive) | -3.4e-05 (inactive) | 0.00536 (inactive) | 13.4% (inactive) | 0.658% (inactive)
10 | N#CCc1nc(CSc2nc3ccccc3s2)cs1 | 347 | -4.4% (inactive) | -7.5% (inactive) | 98 | -27.5% (inactive) | 114 | -0.551 (inactive) | -2.5e-05 (inactive) | 0.0089 (inactive) | -24.2% (inactive) | -87.8% (inactive)
11 | COCCn1c(-c2ccc(OC)c(OC)c2)nc2ccccc21 | 247 | -1.1% (inactive) | 28.5% (inactive) | 85.8 | 16.7% (inactive) | 77.6 | -0.536 (inactive) | -3.2e-05 (inactive) | 0.00485 (inactive) | -2.29% (inactive) | 11% (inactive)
12 | CC(=O)Oc1cccc(/C=c2\sc3nc(-c4ccco4)nn3c2=O)c1 | 324 | -0.6% (inactive) | -30% (inactive) | 103 | -69.5% (inactive) | 80.7 | -0.549 (inactive) | -3e-05 (inactive) | 0.00624 (inactive) | 21.5% (inactive) | 16.1% (inactive)
13 | CN(C)c1ccc(NC(=O)CSCc2nc3c(nnn3Cc3ccc(F)cc3)c(=O)[nH]2)cc1 | 579 | 7.1% (inactive) | -8.4% (inactive) | 105 | -72.4% (inactive) | 114 | -0.204 (inactive) | -6.4e-06 (inactive) | 0.00529 (inactive) | 10.7% (inactive) | 15.6% (inactive)
14 | CCOCCn1cnc2sc(C(=O)NCC(=O)OCC)c(C)c2c1=O | 425 | 7.9% (inactive) | -1.3% (inactive) | 107 | -256% (inactive) | 165 | -0.55 (inactive) | -2.6e-05 (inactive) | 0.00587 (inactive) | -2.53% (inactive) | -16% (inactive)
15 | CN(C(=O)c1ccccn1)c1nnc(-c2ccncc2)s1 | 551 | 5% (inactive) | -7.6% (inactive) | 111 | -35.7% (inactive) | 109 | -0.267 (inactive) | -1.3e-05 (inactive) | 0.00597 (inactive) | 6.96% (inactive) | -3.15% (inactive)
16 | CCCCCc1c(O)c2ccccc2[nH]c1=O | 596 | -9.8% (inactive) | -15.9% (inactive) | 109 | -4.6% (inactive) | 87 | -0.565 (inactive) | -9.6e-05 (inactive) | 0.00337 (inactive) | 11.7% (inactive) | 13.8% (inactive)
17 | O=C(NCc1cccnc1)c1ccccc1Br | 397 | -0.5% (inactive) | 4.6% (inactive) | 104 | -18.8% (inactive) | 112 | -0.521 (inactive) | -1.1e-05 (inactive) | 0.00504 (inactive) | 15.2% (inactive) | 20.8% (inactive)
18 | Cc1c(C(=O)O)oc2ccc(S(=O)(=O)NCc3ccccc3)cc12 | 675 | -4.8% (inactive) | 21.7% (inactive) | 108 | -38.4% (inactive) | 110 | -0.432 (inactive) | 4.7e-05 (inactive) | 0.00586 (inactive) | -0.0664% (inactive) | 11.8% (inactive)
19 | Cc1cc2c(nn1)CCC/C2=N\O | 350 | 4.3% (inactive) | 9.7% (inactive) | 99.1 | 14.6% (inactive) | 110 | -0.552 (inactive) | 2.3e-05 (inactive) | 0.00403 (inactive) | 17.4% (inactive) | 19.5% (inactive)
20 | Cc1cccc(N2CCN(C(=O)c3ccc(NS(=O)(=O)c4c(C)noc4C)cc3)CC2)c1C | 334 | 5.4% (inactive) | -23.1% (inactive) | 97.7 | -283% (inactive) | 84.9 | -0.545 (inactive) | -7.3e-05 (inactive) | 0.00603 (inactive) | -6.14% (inactive) | -0.151% (inactive)
21 | O=C(Cn1c(=O)[nH]c2ccsc2c1=O)NC1CCCCCC1 | 468 | -0.7% (inactive) | 19.2% (inactive) | 104 | 13.2% (inactive) | 107 | -0.26 (inactive) | -3.5e-06 (inactive) | 0.0062 (inactive) | 17.6% (inactive) | 9.21% (inactive)
22 | CC(c1ccccc1)N1C(=O)c2ccc(C(=O)NCc3ccco3)cc2C1=O (stereo unspecified) | 710 | 6.3% (inactive) | -0.8% (inactive) | 107 | 23.2% (inactive) | 93.8 | -0.46 (inactive) | -2.6e-05 (inactive) | 0.00569 (inactive) | -11.4% (inactive) | 51.6% (active)
23 | CCc1nc(N[C@@H](Cc2c[nH]c3ccccc23)C(=O)O)c2oc3ccccc3c2n1 | 570 | -0.4% (inactive) | -19.4% (inactive) | 101 | -59.6% (inactive) | 98.6 | -0.4 (inactive) | 4.2e-05 (inactive) | 0.00556 (inactive) | 10.8% (inactive) | 9.74% (inactive)
24 | CCC(C)NC(=O)C1CCCN(S(=O)(=O)c2ccc(-n3cnnn3)cc2)C1 (stereo unspecified) | 518 | -5.4% (inactive) | 13.6% (inactive) | 104 | -9.5% (inactive) | 108 | -0.279 (inactive) | 8.9e-07 (inactive) | 0.00556 (inactive) | -2.34% (inactive) | -2.75% (inactive)
25 | Cc1cc(S(=O)(=O)n2cnc3ccccc32)c(C)cc1Cl | 449 | -11.9% (inactive) | 25.3% (inactive) | 78 | 8% (inactive) | 113 | -0.473 (inactive) | 1.7e-06 (inactive) | 0.00564 (inactive) | 1.42% (inactive) | 14.8% (inactive)
26 | Cc1c(C(=O)O)oc2ccc(S(=O)(=O)NCCC3=CCCCC3)cc12 | 652 | 9.2% (inactive) | 5% (inactive) | 88 | -36.3% (inactive) | 114 | -0.454 (inactive) | 4.4e-05 (inactive) | 0.0068 (inactive) | 3.33% (inactive) | 15.9% (inactive)
